# Like-named read-outs stand apart in the source and are kept apart here.
# Legend:
# A549 [1] = assay: Annexin V-FITC/7-AAD apoptosis assay; assay type: cell-based, human; details: Annexin V/7-AAD
# Topo IIα [2] = biological target: T1, Topo IIα (Homo sapiens, UniProt P11388); assay: pBR322 DNA relaxation assay; assay type: biochemical; details: for Inhibition of Topo IIα-mediated pBR322 relaxation: gel
# [3] = test system: all investigated cell lines, including HEK293; assay: MTT drug sensitivity assay, statement over all cell lines; assay type: cell-based; details: Homo sapiens, HEK293, 72 h, read-out: IC50 for all investigated cell lines
# Method in brief: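 Cells were exposed to test compound at 0–50 µM for 72 h. Lines: A549 and MCF-7 (RPMI-1640), HCT-116 and U-2 OS (McCoy's 5A), U-87 MG (MEM), HEK293 (DMEM); all with 10% FBS, 37 °C, 5% CO2. MTT (0.4 mg/ml in PBS) for 3 h at 37 °C; formazan dissolved in DMSO; A540. ETP and m-AMSA as references; independent triplicate.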
# U-87 MG = assay: MTT drug sensitivity assay; assay type: cell-based; details: Homo sapiens, 72 h, read-out: In vitro growth inhibitory activity (IC50 ± SD) U-87 MG
# Method in brief: (§1)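 ATCC lines were grown at 37 °C, 5% CO2 with 10% FBS and 2 mM L-glutamine (A549, MCF-7: RPMI-1640; HCT-116, U-2 OS: McCoy's 5A; U-87 MG: MEM; HEK293: DMEM). Test compound 0–50 µM for 72 h, then MTT 0.4 mg/ml in PBS, 3 h, 37 °C. Formazan dissolved in DMSO, absorbance 540 nm. IC50 relative to 1% v/v DMSO-treated cells; three independent runs.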
# U-2 OS = assay: MTT drug sensitivity assay; assay type: cell-based; details: Homo sapiens, U2OS, 72 h, read-out: In vitro growth inhibitory activity (IC50 ± SD) U-2 OS
# Method in brief: as §1
# A549 [4] = assay: Clonogenic assay; assay type: cell-based, human; details: 24 h treatment, eight days culture, vs DMSO
# Method in brief: (§2)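 A549 or HCT-116 cells were seeded at 400 cells/well and exposed to a range of test compound concentrations for 24 h. After washing, cells were grown for eight days, then fixed in methanol and stained with 0.5% crystal violet. Colonies were counted and viability calculated relative to control. Mean ± SD of three independent experiments.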
# Topo IIα [5] = biological target: T1, Topo IIα; assay: kDNA decatenation assay; assay type: biochemical; details: gel
# Method in brief: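 Commercial kit protocol: 250 ng kDNA with test compound in reaction buffer; started by adding diluted human Topo IIα; 30 min at 37 °C; stopped with loading buffer. Products resolved on 1% agarose in 1xTBE, 20 V for 18 h, EtBr-stained, destained in water, imaged. Catenated versus decatenated kDNA judged by migration.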
# Topo IIα [6] = biological target: T1, Topo IIα; assay: DNA cleavage assay; assay type: biochemical; details: for Stabilisation of Topo IIα/DNA cleavage complex (linear pBR322 plasmid): gel, ETP 100 µM
# Method in brief: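 Reaction mix as for the human Topo IIα relaxation assay (plasmid DNA, test compound, reaction buffer), but with fivefold more enzyme. Reaction started by adding human Topo IIα, then 10 min at 37 °C. Products separated by agarose gel electrophoresis in 1× TBE containing EtBr (1 µg/ml), and linear plasmid scored on the gel.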
# A549 [7] = assay: Caspase-3/7 activation; assay type: cell-based, human; details: 24 h, equitoxic concentrations
# A549 [8] = assay: MTT drug sensitivity assay; assay type: cell-based; details: Homo sapiens, A549, 72 h, read-out: In vitro growth inhibitory activity (IC50 ± SD) A549
# Method in brief: as §1
# HEK293 = assay: MTT drug sensitivity assay; assay type: cell-based; details: Homo sapiens, HEK293, 72 h, read-out: In vitro growth inhibitory activity (IC50 ± SD) HEK293
# Method in brief: as §1
# HCT-116 [9] = assay: Annexin V-FITC/7-AAD apoptosis assay; assay type: cell-based, human; details: for Necrosis activation HCT-116: statistically significant, **p < 0.001
# human Topo IIβ [10] = biological target: T2, human Topo IIβ (Homo sapiens, UniProt Q02880); assay: pBR322 DNA relaxation assay; assay type: biochemical; details: gel
# T2 sequence (Q02880 whole entry): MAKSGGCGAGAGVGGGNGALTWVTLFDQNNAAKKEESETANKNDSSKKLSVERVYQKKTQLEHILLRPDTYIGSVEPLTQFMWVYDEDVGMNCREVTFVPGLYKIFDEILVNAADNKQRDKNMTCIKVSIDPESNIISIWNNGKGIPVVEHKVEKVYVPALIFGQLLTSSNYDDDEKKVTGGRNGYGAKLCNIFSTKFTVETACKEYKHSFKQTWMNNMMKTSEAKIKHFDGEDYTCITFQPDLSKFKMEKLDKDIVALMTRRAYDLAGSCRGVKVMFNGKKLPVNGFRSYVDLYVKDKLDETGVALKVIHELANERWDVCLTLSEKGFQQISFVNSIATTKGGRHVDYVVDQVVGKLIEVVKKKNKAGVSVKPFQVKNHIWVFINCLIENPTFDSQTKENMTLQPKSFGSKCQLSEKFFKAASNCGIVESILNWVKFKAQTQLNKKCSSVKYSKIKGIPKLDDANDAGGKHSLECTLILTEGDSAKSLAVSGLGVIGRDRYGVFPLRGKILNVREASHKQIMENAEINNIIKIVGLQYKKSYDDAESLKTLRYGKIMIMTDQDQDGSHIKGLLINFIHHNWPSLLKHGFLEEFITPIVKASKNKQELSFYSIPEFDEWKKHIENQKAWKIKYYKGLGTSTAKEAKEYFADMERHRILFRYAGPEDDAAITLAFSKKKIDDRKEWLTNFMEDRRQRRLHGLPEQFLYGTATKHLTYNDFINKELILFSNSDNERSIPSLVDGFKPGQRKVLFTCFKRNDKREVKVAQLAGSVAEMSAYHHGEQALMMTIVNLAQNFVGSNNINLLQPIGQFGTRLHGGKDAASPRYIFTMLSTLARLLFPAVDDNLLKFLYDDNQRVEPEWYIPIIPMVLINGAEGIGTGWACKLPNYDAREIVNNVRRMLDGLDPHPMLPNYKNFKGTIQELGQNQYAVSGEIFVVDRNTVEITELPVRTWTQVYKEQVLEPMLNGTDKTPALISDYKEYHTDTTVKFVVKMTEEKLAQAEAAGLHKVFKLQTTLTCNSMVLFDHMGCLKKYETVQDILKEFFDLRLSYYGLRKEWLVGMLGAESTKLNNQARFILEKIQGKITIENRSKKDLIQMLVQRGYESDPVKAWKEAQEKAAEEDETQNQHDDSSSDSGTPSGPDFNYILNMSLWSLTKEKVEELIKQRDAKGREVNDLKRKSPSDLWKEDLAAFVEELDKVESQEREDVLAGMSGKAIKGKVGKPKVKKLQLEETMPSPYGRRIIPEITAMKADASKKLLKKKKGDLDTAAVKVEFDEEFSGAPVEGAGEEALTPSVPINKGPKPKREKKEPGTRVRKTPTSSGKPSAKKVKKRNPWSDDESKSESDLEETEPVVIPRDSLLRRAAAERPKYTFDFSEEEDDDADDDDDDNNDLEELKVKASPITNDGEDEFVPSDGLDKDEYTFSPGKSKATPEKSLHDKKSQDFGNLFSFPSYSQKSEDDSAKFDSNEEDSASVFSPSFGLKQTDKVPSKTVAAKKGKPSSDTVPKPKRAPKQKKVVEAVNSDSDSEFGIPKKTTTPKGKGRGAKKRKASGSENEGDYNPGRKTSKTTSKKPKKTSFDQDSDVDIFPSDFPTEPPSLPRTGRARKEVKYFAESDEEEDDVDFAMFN
# Method in brief: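 Supercoiled pBR322 (250 ng) with test compound in reaction buffer. Started by adding diluted human Topo IIβ, incubated 30 min at 37 °C, quenched with loading buffer. Topoisomers separated on 1% agarose in 1× TBE (20 V, 18 h) and visualised by ethidium bromide staining. ETP and ICRF-187 were included as references.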
# human Topo IIβ [11] = biological target: T2, human Topo IIβ; assay: kDNA decatenation assay; assay type: biochemical; details: gel
# Method in brief: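 Decatenation: 250 ng kDNA was mixed with test compound in reaction buffer. The reaction was started with diluted human Topo IIβ and run for 30 min at 37 °C, then stopped with loading buffer. Products were resolved on a 1% agarose gel in 1× TBE at 20 V for 18 h and stained with ethidium bromide. ETP and ICRF-187 were references.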
# HCT-116 [12] = assay: TUNEL DNA fragmentation analysis; assay type: cell-based, human; details: 24 and 48 h; more pronounced than on A549
# HCT-116 [13] = assay: Clonogenic assay; assay type: cell-based, human; details: 24 h treatment, eight days culture, vs DMSO
# Method in brief: as §2
# HCT-116 [14] = assay: MTT drug sensitivity assay; assay type: cell-based; details: Homo sapiens, HCT-116, 72 h, read-out: In vitro growth inhibitory activity (IC50 ± SD) HCT-116
# Method in brief: as §1
# MCF-7 [15] = assay: MTT drug sensitivity assay; assay type: cell-based; details: Homo sapiens, MCF7, 72 h, read-out: In vitro growth inhibitory activity (IC50 ± SD) MCF-7
# Method in brief: as §1
# HCT-116 [16] = assay: Cell cycle analysis; assay type: cell-based, human; details: equitoxic concentrations, 24 and 48 h
# HCT-116 [17] = assay: BrdU incorporation assay; assay type: cell-based, human; details: equitoxic (IC50) concentration, 24 or 48 h
# A549 [18] = assay: BrdU incorporation assay; assay type: cell-based, human; details: equitoxic (IC50) concentration, 24 or 48 h
# MCF-7 [19] = assay: Cell cycle analysis; assay type: cell-based, human; details: 48 h exposure, equitoxic concentration, p < 0.00001
# A549 [20] = details: reference, 50 µM added 15 min before end of incubation
# HCT-116 [21] = details: reference, 50 µM added 15 min before end of incubation
# A549 [22] = details: read-out: IC50 cytotoxic activity A549; 72 h ref 51; cited from earlier work
# MCF-7 [23] = details: read-out: IC50 cytotoxic activity MCF-7; 72 h ref 51; cited from earlier work
# [24] = concentration series up to highest concentration tested
# T1 sequence (P11388 whole entry): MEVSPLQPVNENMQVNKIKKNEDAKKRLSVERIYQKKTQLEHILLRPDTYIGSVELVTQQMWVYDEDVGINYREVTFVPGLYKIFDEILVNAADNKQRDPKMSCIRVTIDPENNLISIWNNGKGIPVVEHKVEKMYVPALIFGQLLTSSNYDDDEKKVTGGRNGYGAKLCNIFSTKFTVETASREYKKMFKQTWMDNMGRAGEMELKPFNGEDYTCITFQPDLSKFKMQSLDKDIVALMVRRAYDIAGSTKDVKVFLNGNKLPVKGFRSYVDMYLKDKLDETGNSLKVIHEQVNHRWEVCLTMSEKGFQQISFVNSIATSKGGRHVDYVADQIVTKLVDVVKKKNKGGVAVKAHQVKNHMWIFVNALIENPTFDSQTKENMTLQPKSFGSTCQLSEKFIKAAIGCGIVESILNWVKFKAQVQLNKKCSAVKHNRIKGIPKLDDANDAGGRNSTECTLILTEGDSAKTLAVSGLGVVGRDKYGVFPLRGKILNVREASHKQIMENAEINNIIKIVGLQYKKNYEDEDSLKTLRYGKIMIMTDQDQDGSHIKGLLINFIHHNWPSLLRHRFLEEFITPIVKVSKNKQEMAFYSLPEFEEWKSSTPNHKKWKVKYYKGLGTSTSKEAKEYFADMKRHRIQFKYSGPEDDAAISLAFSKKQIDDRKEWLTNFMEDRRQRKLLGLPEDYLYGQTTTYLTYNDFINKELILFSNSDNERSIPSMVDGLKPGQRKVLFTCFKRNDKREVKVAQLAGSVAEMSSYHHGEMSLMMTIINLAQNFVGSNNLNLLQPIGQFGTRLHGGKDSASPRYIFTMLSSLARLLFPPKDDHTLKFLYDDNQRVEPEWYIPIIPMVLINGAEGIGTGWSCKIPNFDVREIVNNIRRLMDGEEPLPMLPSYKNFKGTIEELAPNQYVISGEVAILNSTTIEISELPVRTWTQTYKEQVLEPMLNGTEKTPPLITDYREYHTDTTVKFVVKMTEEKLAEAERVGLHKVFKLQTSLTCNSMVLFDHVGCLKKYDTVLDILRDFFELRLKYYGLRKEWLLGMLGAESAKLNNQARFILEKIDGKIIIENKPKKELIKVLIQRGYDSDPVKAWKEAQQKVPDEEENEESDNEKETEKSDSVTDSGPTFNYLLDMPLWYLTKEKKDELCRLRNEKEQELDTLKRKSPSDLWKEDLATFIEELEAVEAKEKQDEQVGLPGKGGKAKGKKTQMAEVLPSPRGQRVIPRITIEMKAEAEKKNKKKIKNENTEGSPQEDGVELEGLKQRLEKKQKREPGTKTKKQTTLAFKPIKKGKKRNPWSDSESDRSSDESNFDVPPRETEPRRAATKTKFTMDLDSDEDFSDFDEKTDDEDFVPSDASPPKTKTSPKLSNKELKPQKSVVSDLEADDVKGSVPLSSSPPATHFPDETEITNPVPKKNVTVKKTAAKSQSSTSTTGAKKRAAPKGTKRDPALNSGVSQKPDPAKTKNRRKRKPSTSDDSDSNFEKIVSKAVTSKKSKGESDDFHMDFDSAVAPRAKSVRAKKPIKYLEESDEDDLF
SMILES,IC50 (U-87 MG) [nM],IC50 (U-2 OS) [nM],Colony-forming ability A549 (A549 [4]),Stabilisation of Topo IIα/DNA cleavage complex (linear pBR322 plasmid) (Topo IIα [6]),"Caspase-3/7 activation, increase compared to control A549 (A549 [7]) [fold]",IC50 (A549 [8]) [nM],IC50 (HEK293) [nM],IC50 (HCT-116 [14]) [nM],IC50 (MCF-7 [15]) [nM],also measured
"c1coc(-c2ccc3c(c2)[nH]c2cc(-c4ccco4)ccc23)c1 [Compound 27a, 2,7-Di(2-furyl)-9H-carbazole]",450 ± 150,370 ± 50,reduced the colony number,do not stabilise the covalent cleavage complex,3.4,260 ± 120,190 ± 70,220 ± 40,790 ± 210,"Increase in fraction of apoptotic cells compared to control A549 (A549 [1]): eightfold increase; Inhibition of Topo IIα-mediated pBR322 relaxation (Topo IIα [2]; highest tested concentrations): moderately affected; IC50 [3]: < 1000 nM; Inhibition of Topo IIα-mediated kDNA decatenation (Topo IIα [5]; [24]): either completely inhibited decatenation only at the highest concentration tested, or partially inhibited the decatenation of higher-order catenates; Increase in fraction of apoptotic cells compared to control HCT-116 (HCT-116 [9]; Annexin V/7-AAD): eightfold increase; Necrosis activation HCT-116 (HCT-116 [9]): slightly activated necrosis; Inhibition of Topo IIβ-mediated pBR322 relaxation (human Topo IIβ [10]; highest tested concentrations): moderately affected; Inhibition of Topo IIβ-mediated kDNA decatenation (human Topo IIβ [11]; 100 µM): completely inhibited decatenation; TUNEL-positive cells HCT-116 (HCT-116 [12]): most massive effect; Colony-forming ability HCT-116 (HCT-116 [13]): reduced the colony number"
"c1coc(-c2ccc3[nH]c4ccc(-c5ccco5)cc4c3c2)c1 [Compound 36a, 3,6-Di(2-furyl)-9H-carbazole]",2190 ± 300,990 ± 180,reduced the colony number,do not stabilise the covalent cleavage complex,5.7,930 ± 150,1650 ± 130,480 ± 60,1390 ± 290,"Isoform selectivity of relaxation inhibition (Topo IIα vs Topo IIβ) (Topo IIα [2]; from relaxation gels with both isoforms): selectively inhibits the relaxation activity of Topo IIα; Inhibition of Topo IIα-mediated pBR322 relaxation (Topo IIα [2]; 20–100 µM): fully inhibited DNA relaxation; Cell cycle effect HCT-116 (G0/G1 phase) (HCT-116 [16]): time-dependent increase in the number of cells in the G0/G1 phase; Inhibition of Topo IIα-mediated kDNA decatenation (Topo IIα [5]; 4–100 µM): effective and concentration-dependent inhibition; Effect on ETP-induced DNA cleavage (linear plasmid) (Topo IIα [6]; co-treatment with ETP, Topo IIα): reduced the level of linear plasmid; Inhibition of Topo IIβ-mediated pBR322 relaxation (human Topo IIβ [10]; 20–100 µM): did not impact Topo IIβ activity; Inhibition of Topo IIβ-mediated kDNA decatenation (human Topo IIβ [11]; highest concentration tested): partially inhibiting decatenation only at the highest concentration tested; Colony-forming ability HCT-116 (HCT-116 [13]): reduced the colony number"
"c1csc(-c2ccc3[nH]c4ccc(-c5cccs5)cc4c3c2)c1 [Compound 36b, 3,6-Di(2-thienyl)-9H-carbazole]",1400 ± 240,710 ± 60,lower inhibitory activity,do not stabilise the covalent cleavage complex,2.5,600 ± 100,320 ± 110,270 ± 110,830 ± 210,"Inhibition of Topo IIα-mediated pBR322 relaxation (Topo IIα [2]; highest tested concentrations): moderately affected; Inhibition of Topo IIα-mediated kDNA decatenation (Topo IIα [5]; [24]): either completely inhibited decatenation only at the highest concentration tested, or partially inhibited the decatenation of higher-order catenates; Decrease in BrdU-positive cells HCT-116 (HCT-116 [17]): ~3.5 fold; Decrease in BrdU-positive cells A549 (A549 [18]): approximately 4 fold; Necrosis activation HCT-116 (HCT-116 [9]): slightly activated necrosis; Cells in G0/G1 phase MCF-7 (MCF-7 [19]): 59.85 ± 2.15%; Inhibition of Topo IIβ-mediated pBR322 relaxation (human Topo IIβ [10]; highest tested concentrations): moderately affected"
"COc1cc([C@@H]2c3cc4c(cc3[C@@H](O[C@@H]3O[C@@H]5CO[C@@H](C)O[C@H]5[C@H](O)[C@H]3O)[C@H]3COC(=O)[C@H]23)OCO4)cc(OC)c1O [Etoposide, etoposide, reference compound]",11900 ± 1310,610 ± 40,–,–,–,540 ± 210,–,390 ± 10,830 ± 150,–
"N#CC(C#N)=NNc1ccc(OC(F)(F)F)cc1 [FCCP, carbonyl cyanide 4-(trifluoromethoxy)phenylhydrazone]",–,–,–,–,–,–,–,–,–,Increase in JC-1 monomers vs control A549 (A549 [20]): 11 fold; Increase in JC-1 monomers vs control HCT-116 (HCT-116 [21]): 6.3 fold
"C[C@@H](CN1CC(=O)NC(=O)C1)N1CC(=O)NC(=O)C1 [ICRF-187, reference compound]",–,–,–,–,–,–,–,–,–,Inhibition of Topo IIα-mediated pBR322 relaxation (Topo IIα [2]; reference at 100 µM): completely inhibited relaxation activity; Inhibition of Topo IIβ-mediated pBR322 relaxation (human Topo IIβ [10]; reference at 100 µM): relatively lower inhibitory effects; Inhibition of Topo IIβ-mediated kDNA decatenation (human Topo IIβ [11]; 100 µM): more significant effect than ETP
O=C1NC(=S)NC(=O)C1C(=O)Nc1ccccc1 [merbarone],–,–,–,–,–,–,–,–,–,IC50 (A549 [22]): 40000 ± 2700 nM; IC50 (MCF-7 [23]): 83900 ± 3000 nM
